Assay results: ChEMBL document CHEMBL3870320, “Yakushinamides, Polyoxygenated Fatty Acid Amides That Inhibit HDACs and SIRTs, from the Marine Sponge Theonella swinhoei” (J Nat Prod, 2016)

Tests used:
[1] = target: Histone deacetylase 4 (Homo sapiens) (UniProt P56524); assay: Inhibition of human FLAG-tagged HDAC4 expressed in human 293T cells assessed as formation of amino methyl coumarin from Ac-KGLGK(Ac)-MCA measured after 30 mins by fluorescence analysis; type: cell-based
[2] = target: T1, NAD-dependent protein deacetylase sirtuin-2 (Homo sapiens) (UniProt Q8IXJ6); assay: Inhibition of recombinant human GST-tagged SIRT2 catalytic domain using Ac-RHKK(Ac)-MCA assessed as formation of amino methyl coumarin from Ac-RHKK(Ac)-MCA and NAD measured after 60 mins by fluorescence analysis
T1 sequence (whole entry): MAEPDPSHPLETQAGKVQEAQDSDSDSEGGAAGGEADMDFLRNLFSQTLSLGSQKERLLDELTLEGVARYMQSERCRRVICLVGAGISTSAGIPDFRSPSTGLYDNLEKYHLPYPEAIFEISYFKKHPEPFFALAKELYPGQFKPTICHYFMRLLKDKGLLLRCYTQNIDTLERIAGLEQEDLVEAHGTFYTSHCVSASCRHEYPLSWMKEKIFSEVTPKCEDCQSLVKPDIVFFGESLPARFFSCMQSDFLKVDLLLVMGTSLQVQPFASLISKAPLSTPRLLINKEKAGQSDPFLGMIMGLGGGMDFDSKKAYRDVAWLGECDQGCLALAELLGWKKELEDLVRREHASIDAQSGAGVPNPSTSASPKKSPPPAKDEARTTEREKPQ
How it was run: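 Recombinant GST-fused SIRT2 catalytic domain with 100 μM Ac-RHKK(Ac)-MCA and NAD (final 1 mM) in 50 mM Tris-HCl pH 9.0, 4 mM MgCl2, 0.2 mM DTT, 60 min at 37 °C. Trypsin (final 20 mg/mL) then added for 15 min at 37 °C. Released aminomethylcoumarin fluorescence read at ex 370/em 460 nm.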

[3] = target: T2, NAD-dependent protein deacetylase sirtuin-3, mitochondrial (Homo sapiens) (UniProt Q9NTG7); assay: Inhibition of recombinant human His-tagged SIRT3 (118 to 399 residues) expressed in Escherichia coli BL21 (DE3) assessed as formation of amino methyl coumarin from Ac-VSTPVK(Ac)-MCA and NAD measured after 60 mins by fluorescence analysis
T2 sequence (whole entry): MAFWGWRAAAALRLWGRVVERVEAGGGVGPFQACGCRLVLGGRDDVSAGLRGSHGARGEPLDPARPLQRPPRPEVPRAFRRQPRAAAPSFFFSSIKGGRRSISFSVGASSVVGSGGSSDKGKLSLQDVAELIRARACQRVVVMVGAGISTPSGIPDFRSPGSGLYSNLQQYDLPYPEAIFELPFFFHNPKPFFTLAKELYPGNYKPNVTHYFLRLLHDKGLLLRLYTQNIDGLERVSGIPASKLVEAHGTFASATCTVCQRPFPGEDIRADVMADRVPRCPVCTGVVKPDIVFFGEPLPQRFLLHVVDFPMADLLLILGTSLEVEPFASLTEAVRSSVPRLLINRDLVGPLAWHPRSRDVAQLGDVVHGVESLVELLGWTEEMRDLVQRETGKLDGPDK
How it was run: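 His-tagged recombinant SIRT3 incubated with 100 μM Ac-VSTPVK(Ac)-MCA and NAD (final 1 mM) in 50 mM Tris-HCl pH 9.0, 4 mM MgCl2, 0.2 mM DTT for 60 min at 37 °C. Trypsin (final 20 mg/mL) was added and the mixture held 15 min more at 37 °C. Fluorescence of freed aminomethylcoumarin measured at ex 370/em 460 nm.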

[4] = target: T3, Protein deacetylase HDAC6 (Homo sapiens) (UniProt Q9UBN7); assay: Inhibition of human FLAG-tagged HDAC6 expressed in human 293T cells assessed as formation of amino methyl coumarin from Ac-KGLGK(Ac)-MCA measured after 30 mins by fluorescence analysis; type: cell-based
T3 sequence (whole entry): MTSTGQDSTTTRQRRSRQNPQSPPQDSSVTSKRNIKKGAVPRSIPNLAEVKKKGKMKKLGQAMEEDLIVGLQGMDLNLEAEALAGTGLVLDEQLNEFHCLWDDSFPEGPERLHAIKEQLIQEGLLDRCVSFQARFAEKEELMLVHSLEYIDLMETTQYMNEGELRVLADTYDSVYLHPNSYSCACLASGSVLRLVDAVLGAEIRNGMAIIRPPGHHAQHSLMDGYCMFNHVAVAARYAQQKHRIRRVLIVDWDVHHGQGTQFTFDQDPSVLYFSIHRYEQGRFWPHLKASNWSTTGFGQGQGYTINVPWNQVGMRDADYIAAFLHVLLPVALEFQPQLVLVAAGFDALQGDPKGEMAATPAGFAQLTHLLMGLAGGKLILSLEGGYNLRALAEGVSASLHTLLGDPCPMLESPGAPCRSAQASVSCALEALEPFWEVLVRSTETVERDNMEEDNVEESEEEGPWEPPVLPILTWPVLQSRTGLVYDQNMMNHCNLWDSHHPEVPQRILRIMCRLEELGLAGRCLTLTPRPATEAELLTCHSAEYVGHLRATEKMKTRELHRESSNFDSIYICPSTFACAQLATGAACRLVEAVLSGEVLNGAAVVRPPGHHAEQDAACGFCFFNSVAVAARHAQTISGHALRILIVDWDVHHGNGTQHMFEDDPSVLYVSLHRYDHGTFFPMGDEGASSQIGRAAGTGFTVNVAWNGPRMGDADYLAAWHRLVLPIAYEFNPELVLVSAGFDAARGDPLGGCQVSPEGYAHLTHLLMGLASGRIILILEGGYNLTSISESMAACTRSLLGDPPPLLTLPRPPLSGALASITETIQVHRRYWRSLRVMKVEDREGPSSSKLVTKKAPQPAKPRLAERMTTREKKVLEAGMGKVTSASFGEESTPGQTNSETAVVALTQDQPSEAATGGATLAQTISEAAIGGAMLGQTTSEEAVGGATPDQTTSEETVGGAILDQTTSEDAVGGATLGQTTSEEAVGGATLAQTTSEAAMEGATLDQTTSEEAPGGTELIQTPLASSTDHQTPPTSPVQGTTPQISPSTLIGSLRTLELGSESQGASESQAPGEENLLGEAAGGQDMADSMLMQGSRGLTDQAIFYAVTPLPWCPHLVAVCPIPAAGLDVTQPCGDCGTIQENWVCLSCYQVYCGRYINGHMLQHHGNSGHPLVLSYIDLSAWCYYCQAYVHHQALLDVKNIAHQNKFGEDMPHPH

[5] = target: Histone deacetylase 1 (Homo sapiens) (UniProt Q13547); assay: Inhibition of human FLAG-tagged HDAC1 expressed in human 293T cells assessed as formation of amino methyl coumarin from Ac-KGLGK(Ac)-MCA measured after 30 mins by fluorescence analysis; type: cell-based
[6] = target: T4, NAD-dependent protein deacetylase sirtuin-1 (Homo sapiens) (UniProt Q96EB6); assay: Inhibition of recombinant human SIRT1 expressed in Escherichia coli BL21 (DE3) assessed as formation of amino methyl coumarin from Ac-RHKK(Ac)-MCA and NAD measured after 60 mins by fluorescence analysis
T4 sequence (whole entry): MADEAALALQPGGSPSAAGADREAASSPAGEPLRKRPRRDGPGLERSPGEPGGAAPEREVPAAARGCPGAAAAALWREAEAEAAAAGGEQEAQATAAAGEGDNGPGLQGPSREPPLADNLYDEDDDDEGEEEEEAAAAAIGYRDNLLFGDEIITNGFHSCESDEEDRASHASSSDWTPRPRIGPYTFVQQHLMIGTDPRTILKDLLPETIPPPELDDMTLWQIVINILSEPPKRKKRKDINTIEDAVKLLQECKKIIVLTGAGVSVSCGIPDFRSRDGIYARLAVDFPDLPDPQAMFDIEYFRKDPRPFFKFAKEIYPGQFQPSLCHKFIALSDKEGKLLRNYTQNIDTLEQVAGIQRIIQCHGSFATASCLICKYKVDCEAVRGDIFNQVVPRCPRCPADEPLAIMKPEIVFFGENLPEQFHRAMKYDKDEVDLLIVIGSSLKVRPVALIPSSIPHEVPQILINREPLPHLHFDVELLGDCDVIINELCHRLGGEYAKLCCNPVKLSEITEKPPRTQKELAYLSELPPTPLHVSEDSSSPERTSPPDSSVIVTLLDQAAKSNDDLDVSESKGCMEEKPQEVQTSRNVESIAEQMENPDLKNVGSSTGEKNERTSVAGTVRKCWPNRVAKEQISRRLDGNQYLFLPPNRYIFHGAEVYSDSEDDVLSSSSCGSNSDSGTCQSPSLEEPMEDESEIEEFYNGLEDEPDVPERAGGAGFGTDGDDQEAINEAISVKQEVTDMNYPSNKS
How it was run: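 SIRT1 was expressed from pCold TF in E. coli BL21 (DE3) with 0.3 mM IPTG at 16 °C for 24 h, and the (His)6 protein was purified by nickel affinity then anion exchange. Assay used 100 μM Ac-RHKK(Ac)-MCA and 1 mM NAD (final) in Tris-HCl pH 9.0 buffer for 60 min at 37 °C. Trypsin was added for 15 min, and fluorescence was read at ex 370/em 460 nm.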

Sequence of Histone deacetylase 4 (Homo sapiens) (P56524 whole entry, the tested form may be a part): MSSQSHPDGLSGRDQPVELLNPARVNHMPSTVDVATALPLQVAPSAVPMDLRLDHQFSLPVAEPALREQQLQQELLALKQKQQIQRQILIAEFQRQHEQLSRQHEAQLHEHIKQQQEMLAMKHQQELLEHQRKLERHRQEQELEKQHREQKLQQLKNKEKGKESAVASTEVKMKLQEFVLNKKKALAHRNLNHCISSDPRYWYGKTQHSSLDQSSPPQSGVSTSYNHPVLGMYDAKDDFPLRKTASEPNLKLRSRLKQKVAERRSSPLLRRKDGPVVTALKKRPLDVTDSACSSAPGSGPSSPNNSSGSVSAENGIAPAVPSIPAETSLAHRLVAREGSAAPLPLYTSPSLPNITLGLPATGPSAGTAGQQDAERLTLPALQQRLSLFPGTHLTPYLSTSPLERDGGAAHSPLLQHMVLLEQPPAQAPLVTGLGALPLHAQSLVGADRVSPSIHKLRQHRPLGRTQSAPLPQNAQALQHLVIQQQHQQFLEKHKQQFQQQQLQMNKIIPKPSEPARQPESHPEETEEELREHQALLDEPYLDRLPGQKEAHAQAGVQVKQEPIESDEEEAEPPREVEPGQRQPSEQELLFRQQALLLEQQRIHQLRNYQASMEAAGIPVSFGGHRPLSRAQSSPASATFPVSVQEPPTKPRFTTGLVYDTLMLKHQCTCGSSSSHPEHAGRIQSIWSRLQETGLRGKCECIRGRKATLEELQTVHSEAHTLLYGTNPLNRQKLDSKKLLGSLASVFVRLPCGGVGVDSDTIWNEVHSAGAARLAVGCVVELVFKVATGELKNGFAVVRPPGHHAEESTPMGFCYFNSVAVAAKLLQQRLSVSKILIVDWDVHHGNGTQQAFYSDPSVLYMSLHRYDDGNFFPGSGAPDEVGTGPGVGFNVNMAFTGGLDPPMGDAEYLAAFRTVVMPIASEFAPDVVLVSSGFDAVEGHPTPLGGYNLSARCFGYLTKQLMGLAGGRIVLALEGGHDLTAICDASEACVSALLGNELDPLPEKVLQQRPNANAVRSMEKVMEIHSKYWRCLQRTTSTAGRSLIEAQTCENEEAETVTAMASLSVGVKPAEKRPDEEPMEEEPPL
Sequence of Histone deacetylase 1 (Homo sapiens) (Q13547 whole entry): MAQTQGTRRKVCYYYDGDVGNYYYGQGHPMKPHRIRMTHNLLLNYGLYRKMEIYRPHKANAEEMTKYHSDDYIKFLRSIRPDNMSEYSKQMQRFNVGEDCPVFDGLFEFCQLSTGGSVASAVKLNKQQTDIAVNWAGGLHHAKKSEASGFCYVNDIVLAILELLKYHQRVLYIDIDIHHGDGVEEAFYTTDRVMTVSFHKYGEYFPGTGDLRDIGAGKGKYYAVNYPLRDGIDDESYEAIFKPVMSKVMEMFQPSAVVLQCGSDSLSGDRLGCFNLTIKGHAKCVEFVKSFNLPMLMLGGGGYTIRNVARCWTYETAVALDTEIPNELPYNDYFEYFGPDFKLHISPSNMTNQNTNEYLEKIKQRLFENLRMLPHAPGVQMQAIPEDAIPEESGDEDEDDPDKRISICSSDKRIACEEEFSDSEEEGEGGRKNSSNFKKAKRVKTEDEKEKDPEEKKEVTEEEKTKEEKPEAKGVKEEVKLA

IC50 [1] [µM]	IC50 [2] [µM]	IC50 [3] [µM]	IC50 [4] [µM]	IC50 [5] [µM]	IC50 [6] [µM]	Structure (SMILES)
75	150	78	52	29	34	CCCCCC[C@@H](C)[C@@H](CCCCCCCC(O)CCCC[C@@H](OC(C)=O)[C@@H](OC(C)=O)[C@H](CCCCCCC(=O)N1CCC[C@H]1C(=O)OC)OC(C)=O)OS(=O)(=O)O (some centres not stated)
> 200	> 200	79	> 200	26	16	CCCCCCC[C@@H](C)C[C@@H](O)CCCCCCC[C@@H](CCCC[C@@H](OC(C)=O)[C@@H](OC(C)=O)[C@H](CCCCCCC(=O)N1CCC[C@H]1C(=O)OC)OC(C)=O)OS(=O)(=O)O
